Test [1] addresses T1, Mu-type opioid receptor (Rattus norvegicus, UniProt P33535). Kind of test: Displacement of [3H]DAMGO from mu opioid receptor in rat brain membranes. The format is cell membranes. (Loss of bound radioactivity is the signal in a displacement assay; it reports binding, not function.)
The target in test [2] is Delta-type opioid receptor (Rattus norvegicus, UniProt P33533). Kind of test: Displacement of [3H]naltrindole from delta opioid receptor in rat brain membranes. The format is cell membranes.
Delta-type opioid receptor (Rattus norvegicus, UniProt P33533), sequence (P33533 whole entry): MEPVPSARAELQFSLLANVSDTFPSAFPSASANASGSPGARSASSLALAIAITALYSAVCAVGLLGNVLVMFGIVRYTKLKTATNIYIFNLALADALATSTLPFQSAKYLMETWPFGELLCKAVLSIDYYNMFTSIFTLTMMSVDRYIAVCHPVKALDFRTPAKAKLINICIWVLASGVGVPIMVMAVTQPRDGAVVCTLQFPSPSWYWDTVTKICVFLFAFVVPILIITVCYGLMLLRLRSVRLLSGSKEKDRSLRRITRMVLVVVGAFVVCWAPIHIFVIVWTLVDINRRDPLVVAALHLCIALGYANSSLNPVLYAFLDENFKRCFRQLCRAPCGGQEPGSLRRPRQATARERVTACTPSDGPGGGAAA
Test [3] can be described thus: Selectivity for mu opioid receptor over delta opioid receptor in rat brain membranes. In kind it is cell membranes.
The target of test [4] is Delta-type opioid receptor (Homo sapiens, UniProt P41143). Kind of test: Antagonist activity at delta opioid receptor expressed in CHO cells assessed as release of intracellular calcium ions by aequorin luminescence-based calcium assay. The format is functional, cell-based. In general terms: Calcium assays in cells follow changes in intracellular calcium, usually with a dye or a luminescent sensor.
Delta-type opioid receptor (Homo sapiens, UniProt P41143), sequence (P41143 whole entry): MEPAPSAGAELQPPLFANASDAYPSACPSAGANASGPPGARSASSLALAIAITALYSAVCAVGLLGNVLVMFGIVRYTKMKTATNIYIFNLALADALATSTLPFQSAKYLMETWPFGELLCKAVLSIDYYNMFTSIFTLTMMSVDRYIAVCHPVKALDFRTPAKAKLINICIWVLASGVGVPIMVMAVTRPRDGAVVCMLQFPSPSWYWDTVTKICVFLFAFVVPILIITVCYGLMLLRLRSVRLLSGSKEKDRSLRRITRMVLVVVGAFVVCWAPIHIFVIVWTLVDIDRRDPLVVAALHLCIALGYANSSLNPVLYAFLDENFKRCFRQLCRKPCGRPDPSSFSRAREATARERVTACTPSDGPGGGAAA

Test [5] deals with Mus musculus. Kind of test: Antinociceptive activity in mouse assessed as paw licking latency at 10 ug, icv in presence of endomorphin-2 by hot plate test. In kind it is functional. A digest of the protocol: (§1)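 Mouse hot plate test with intracerebroventricular co-injection of endomorphin-2 (3 ug/animal) plus antagonist: naloxone at 5 ug/animal, or analog at 10 ug/animal. Rearing, paw-licking and jumping latencies were measured against saline controls and converted to %MPE = (t1 − t0)/(t2 − t0) × 100, with a 240 s cutoff.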

Test [6] has as its system Mus musculus. Nature of the test: Antinociceptive activity in mouse assessed as rearing latency at 10 ug, icv in presence of endomorphin-2 by hot plate test. The format is functional. Put shortly:
as §1
Background: Hot-plate and tail-flick tests time the reaction to a heat stimulus.

The test system of test [7] is Mus musculus. Kind of test: Antinociceptive activity in mouse assessed as jumping latency at 10 ug, icv in presence of endomorphin-2 by hot plate test. The format is functional. A digest of the protocol:
as §1

For test [8], the target named is T1, Mu-type opioid receptor. Nature of the test: Displacement of [3H]naloxone from mu opioid receptor in rat brain membranes. The format is cell membranes.
For test [9], the system named is Mus musculus. Kind of test: Antinociceptive activity in mouse assessed as paw licking latency at 10 ug, icv by hot plate test. In kind it is functional. Put shortly: (§2)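 Mice, single intracerebroventricular peptide injection; hot plate latencies recorded for rearing, paw licking and jumping. Control latencies (t0) taken after saline, test latencies (t1) after peptide. Expressed as %MPE = (t1 − t0)/(t2 − t0) × 100, with a cutoff time (t2) of 240 s.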

Test [10] has as its system Mus musculus. Kind of test: Antinociceptive activity in mouse assessed as rearing latency at 10 ug, icv by hot plate test. In kind it is functional. Put shortly: as §2
In test [11] the test system is Mus musculus. Kind of test: Antinociceptive activity in mouse assessed as jumping latency at 10 ug, icv by hot plate test. In kind it is functional. A digest of the protocol: as §2
The subject of test [12] is Mus musculus. Nature of the test: Antinociceptive activity in mouse assessed as jumping latency at 5 ug, icv in presence of endomorphin-2 by hot plate test. The format is functional. Put shortly:
as §1

Test [13] deals with Mus musculus. Kind of test: Antinociceptive activity in mouse assessed as paw licking latency at 5 ug, icv in presence of endomorphin-2 by hot plate test. The format is functional. Put shortly: as §1
In test [14] the test system is Mus musculus. Kind of test: Antinociceptive activity in mouse assessed as rearing latency at 5 ug, icv in presence of endomorphin-2 by hot plate test. In kind it is functional. Put shortly:
as §1

Peptide text beside a SMILES is read from it. Some results are limits rather than exact numbers.

Usually IC50 stands for the concentration at which inhibition is half-maximal. A high value points to weaker potency. As usually defined, the EC50 is the concentration at which the effect is half-maximal.

T1 sequence (P33535 whole entry): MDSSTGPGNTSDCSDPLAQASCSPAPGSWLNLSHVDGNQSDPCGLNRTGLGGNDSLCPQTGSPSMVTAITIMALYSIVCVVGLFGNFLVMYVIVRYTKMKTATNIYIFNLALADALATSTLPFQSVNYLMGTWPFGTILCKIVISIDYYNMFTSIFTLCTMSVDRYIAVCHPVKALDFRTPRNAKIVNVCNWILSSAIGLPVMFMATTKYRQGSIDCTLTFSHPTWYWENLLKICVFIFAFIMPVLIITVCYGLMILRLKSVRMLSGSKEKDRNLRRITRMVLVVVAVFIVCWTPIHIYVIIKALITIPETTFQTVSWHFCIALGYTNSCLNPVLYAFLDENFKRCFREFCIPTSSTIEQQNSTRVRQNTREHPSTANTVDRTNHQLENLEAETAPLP

Turning to `CN(CC(=O)N[C@@H](Cc1ccccc1)C(=O)N[C@H](Cc1ccc2ccccc2c1)C(N)=O)C(=O)[C@@H](N)Cc1ccc(O)cc1`, the half-inhibitory concentration (IC50) on Mu-type opioid receptor [1] is 1560 nM; in test [2], > 10 µM; in test [3], > 6.41 nM. The EC50 in test [4] was > 1000 nM.

Regarding `NC(=O)[C@@H](Cc1ccc2ccccc2c1)NC(=O)[C@H](Cc1ccccc1)NC(=O)[C@@H]1CCCN1C(=O)[C@@H](N)Cc1ccc(O)cc1` (HELM PEPTIDE1{Y.P.F.[O=C([C@@H](Cc1ccc2ccccc2c1)N[*:1])[*:2]].[am]}$$$$V2.0), the results for the MPE in the test on Mus musculus [5], with Mus musculus [6] and with Mus musculus [7] were 2.94%, 5.26% and 17.9%, respectively. Moreover, the IC50 on Mu-type opioid receptor [8] stood at 19.5 nM.

On to `Cc1cc(O)cc(C)c1C[C@H](N)C(=O)N1CCC[C@H]1C(=O)N[C@@H](Cc1ccccc1)C(=O)N[C@H](Cc1ccc2ccccc2c1)C(N)=O` (HELM PEPTIDE1{[Cc1cc(O)cc(C)c1C[C@H](N)C(=O)[*:2]].P.F.[O=C([C@@H](Cc1ccc2ccccc2c1)N[*:1])[*:2]].[am]}$$$$V2.0), for which the MPE in the test with Mus musculus [5] worked out at 0.26%; in the test on Mus musculus [6], 0.13%; in the test with Mus musculus [7], 2.26%; in the test on Mus musculus [9], 0.09%; in the test with Mus musculus [10] it was 0.18%. In addition, the IC50 on Mu-type opioid receptor [1] worked out at 1.52 nM; in test [3], 5.09 nM.

In the case of `Cc1cc(O)cc(C)c1C[C@H](N)C(=O)N(C)CC(=O)N[C@@H](Cc1ccccc1)C(=O)N[C@H](Cc1ccc2ccccc2c1)C(N)=O` (HELM PEPTIDE1{[Cc1cc(O)cc(C)c1C[C@H](N)C(=O)[*:2]].[Sar].F.[O=C([C@@H](Cc1ccc2ccccc2c1)N[*:1])[*:2]].[am]}$$$$V2.0), the MPE came to 1.89% in the test with Mus musculus [5]; 3.63% in the test on Mus musculus [6]; 11.5% in the test on Mus musculus [7]; 0.04% in the test on Mus musculus [9]; 0.09% in the test with Mus musculus [10]; 1.42% in the test on Mus musculus [11]. The IC50 on Mu-type opioid receptor [1] is 0.01 nM; in test [2], > 10 µM; in test [3], > 10000 nM. Besides, the EC50 in test [4] was > 1000 nM.

`C=CCN1CC[C@]23c4c5ccc(O)c4O[C@H]2C(=O)CC[C@@]3(O)[C@H]1C5` [NALOXONE]: the MPE in the test with Mus musculus [12] is given as 2.19%; in the test with Mus musculus [13], 0.34%; with Mus musculus [14], 0.22%.

Values taken from ChEMBL document CHEMBL1141475 (Bioorg Med Chem Lett, 2008).
